Source: PubChem BioAssay (several laboratories)
Most compounds without a hit are left out; they make up all but 4.7% or so of the library.
Mdm2 MdmX PPI: human Mdm2/MdmX binding inhibition; inhibition, % at 8 µM; 330,000 compounds, 3% hits; SaOS-2 split-luciferase Mdm2/MdmX complementation, luminescence;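 active = inhibition of at least 50% at 8 µM in the primary screen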
Target sequence (O15151 whole entry, looked up): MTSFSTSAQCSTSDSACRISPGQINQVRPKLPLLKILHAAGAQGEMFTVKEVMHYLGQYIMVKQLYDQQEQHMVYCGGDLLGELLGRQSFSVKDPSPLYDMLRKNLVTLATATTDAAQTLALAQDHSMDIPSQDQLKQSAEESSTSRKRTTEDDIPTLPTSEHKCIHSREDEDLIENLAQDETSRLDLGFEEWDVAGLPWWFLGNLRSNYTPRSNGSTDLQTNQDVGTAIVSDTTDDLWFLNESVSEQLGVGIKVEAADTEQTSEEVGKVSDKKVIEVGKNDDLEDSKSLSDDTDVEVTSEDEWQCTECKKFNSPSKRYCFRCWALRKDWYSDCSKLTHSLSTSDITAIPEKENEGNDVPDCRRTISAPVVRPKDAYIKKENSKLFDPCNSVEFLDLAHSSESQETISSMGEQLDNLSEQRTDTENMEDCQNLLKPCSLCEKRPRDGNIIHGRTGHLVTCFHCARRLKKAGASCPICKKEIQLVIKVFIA
Target sequence (Q00987 whole entry, looked up): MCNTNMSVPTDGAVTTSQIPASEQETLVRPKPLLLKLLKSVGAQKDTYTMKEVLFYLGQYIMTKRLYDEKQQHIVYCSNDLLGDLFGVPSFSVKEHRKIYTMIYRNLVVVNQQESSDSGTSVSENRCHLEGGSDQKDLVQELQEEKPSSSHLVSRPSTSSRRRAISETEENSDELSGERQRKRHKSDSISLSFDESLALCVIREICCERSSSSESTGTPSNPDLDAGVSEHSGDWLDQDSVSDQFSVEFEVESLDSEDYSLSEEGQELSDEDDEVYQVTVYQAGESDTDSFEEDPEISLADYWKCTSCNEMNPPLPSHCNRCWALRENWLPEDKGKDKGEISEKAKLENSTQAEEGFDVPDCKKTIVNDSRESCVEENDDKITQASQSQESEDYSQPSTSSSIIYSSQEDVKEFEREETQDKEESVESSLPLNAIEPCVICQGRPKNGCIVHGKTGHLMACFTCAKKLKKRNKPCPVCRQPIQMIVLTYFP
VIM-2 inhibitor: blocks Pseudomonas aeruginosa VIM-2 metallo-beta-lactamase; purified VIM-2, nitrocefin hydrolysis, epi-absorbance fluorescence; inhibition, % at 5.6 µM; 290,000 compounds, 0.89% hits;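 active = inhibition above the mean of all tested compounds plus 3 SD, cutoff set per screening run, cut at about 7.5% in these data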;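 also: red hydrolysis product quenches plate fluorescence so inhibitors raise well fluorescence; 0% = enzyme with DMSO and 100% = DMSO without enzyme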
697 NFkB inh: lowers PMA/ionomycin-induced NF-kB signal in 697 B cells; inhibition, % at 4 µM; 697 B-cell NF-kB luciferase reporter, 16 h; AID 435022; 330,000 compounds, 0.33% hits; in the data active = inhibition above about 35%
IMP-1 inh: blocks Pseudomonas aeruginosa IMP-1 metallo-beta-lactamase; purified IMP-1, nitrocefin hydrolysis, epi-absorbance fluorescence; inhibition, % at 5.6 µM; 290,000 compounds, 0.45% hits; AID 1556;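 active = inhibition above the mean plus 3 SD of all compounds in the same screening run, cut at about 4.5% in these data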;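 also: 0% = IMP-1 with DMSO and 100% = DMSO wells lacking enzyme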
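Material – recombinant IMP-1 enzyme, purified · Amount – IMP-1 0.2 nM before substrate addition · Medium – HEPES buffer pH 7.1 with ZnSO4 and Brij 35 · Timing – 25 °C, 15 min preincubation, 25 min reaction · Measured by – plate fluorescence quenching by hydrolysis product, ex 480/em 530 nm · Read-out – percent enzyme inhibition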
aSyn UTR inh: 5' untranslated region of α-synuclein, MLPCN primary screen; alpha-synuclein 5'UTR reporter, inhibitor activity; inhibition, % (tested at 7.5 µM); 300,000 compounds, 0.82% hits; AID 1813; in the data active = inhibition above about 60%; inconclusive = no clear call, values can overlap the other calls;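 also: H4 neuroglioblastoma cells stably carrying SNCA 5'UTR luciferase fusion; 0% = DMSO wells and 100% = positive control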
Jurkat NFkB inh: lowers PMA/ionomycin-induced NF-kB signal in Jurkat cells; 330,000 compounds, 0.53% hits; PMA/ionomycin-induced NF-kB luciferase reporter, luminescence; inhibition, % at 4 µM; in the data active = inhibition above about 50%
Mdm2-MdmX conf: human Mdm2/MdmX binding inhibition, confirmed. inhibition, % at 8 µM. 10,000 compounds, 55% hits. luminescent assay. AID 489028. shares compounds with Mdm2 MdmX PPI; in the data active = inhibition above about 40%
Full FLuc ctr: full-length luciferase inhibition in Mdm2/MdmX counter-screen. shares compounds with Mdm2 MdmX PPI. SaOS-2 full-length luciferase counterscreen, luminescence. inhibition, % at 8 µM. 6,200 compounds, 77% hits;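 active = mean inhibition at 8 µM reaching about 37%, which flags the compound as non-specific, limit read from the data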;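 also: p53-null SaOS-2 cells with luciferase driven by a doxycycline-inducible promoter; compound on cells about two nights before reading with doxycycline added after day one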
Active calls of the source: *.

`COc1ccc(-c2oc3ccc(-c4cc(OC)c(OC)c(OC)c4)cc3c2C#Cc2ccccn2)cc1` gave Mdm2 MdmX PPI 85*, 697 NFkB inh 4, Jurkat NFkB inh 12, Mdm2-MdmX conf 64* and Full FLuc ctr 64*.
For COc1cc(C(C[N+](=O)[O-])c2c(-c3ccccc3)cc3ccccn23)cc(OC)c1OC (configuration not stated) the results were Mdm2 MdmX PPI 55*, VIM-2 inhibitor -5, 697 NFkB inh 0, IMP-1 inh -2, aSyn UTR inh -18, Jurkat NFkB inh 9 and Mdm2-MdmX conf 15.
Screening CCN(CC)CCn1c2ccccc2c2nc3ccccc3nc21 returned Mdm2 MdmX PPI -29, VIM-2 inhibitor 3, 697 NFkB inh -66, IMP-1 inh 0, aSyn UTR inh -213 and Jurkat NFkB inh -62.
Screening CCOCCCNC(=O)c1cc(Nc2ccc(OC)cc2OC)nc2ccccc12 returned Mdm2 MdmX PPI 12, VIM-2 inhibitor -1, 697 NFkB inh 0, IMP-1 inh -2, aSyn UTR inh 9 and Jurkat NFkB inh 12.
`O=S(=O)(Nc1cccnc1)c1cccc(C(F)(F)F)c1` gave Mdm2 MdmX PPI 7, VIM-2 inhibitor -2, 697 NFkB inh 6, IMP-1 inh -3, aSyn UTR inh 9 and Jurkat NFkB inh -2.
For CC(C)c1c(C(=O)N/N=C/c2ccccc2OCc2c(F)cccc2Cl)nnn1-c1nonc1N the results were Mdm2 MdmX PPI 57*, VIM-2 inhibitor -1, 697 NFkB inh 8, IMP-1 inh 0, aSyn UTR inh 5, Jurkat NFkB inh 46, Mdm2-MdmX conf 52* and Full FLuc ctr 55*.
COc1ccc(C2NN=C(c3ccc(C)cc3)S2)cc1OC (configuration not stated) was read as Mdm2 MdmX PPI -186, VIM-2 inhibitor 0, 697 NFkB inh -120, IMP-1 inh -2, aSyn UTR inh -144 and Jurkat NFkB inh -137.
For CC(C)C[C@H](CO)Nc1nc(Nc2cccc(Cl)c2)c2ncn(C(C)C)c2n1 the results were Mdm2 MdmX PPI 75*, 697 NFkB inh -35, aSyn UTR inh 5, Jurkat NFkB inh -26, Mdm2-MdmX conf 65* and Full FLuc ctr 58*.
Screening CCOC(=O)c1c(NC(=O)c2cccs2)sc2c1CCCC2 returned Mdm2 MdmX PPI -3, VIM-2 inhibitor -2, 697 NFkB inh -6, IMP-1 inh -3, aSyn UTR inh -3 and Jurkat NFkB inh -6.
`Cc1cc(OC(C)C(=O)N2CCN(c3ccc(F)cc3)CC2)c2c(C)c(C)c(=O)oc2c1` (configuration not stated) gave Mdm2 MdmX PPI 28, VIM-2 inhibitor 0, 697 NFkB inh 5, IMP-1 inh -3, aSyn UTR inh 4 and Jurkat NFkB inh 13.
For COc1ccc2ccc(=O)oc2c1CC(=O)C(C)C the results were Mdm2 MdmX PPI 1, 697 NFkB inh -3 and Jurkat NFkB inh 5.
COc1ccc(/C=C2\CN(Cc3ccccc3)C/C(=C\c3ccc(OC)cc3OC)C2=O)c(OC)c1 was read as Mdm2 MdmX PPI 67*, VIM-2 inhibitor -4, 697 NFkB inh 18, IMP-1 inh -1, aSyn UTR inh -68, Jurkat NFkB inh 4, Mdm2-MdmX conf 60* and Full FLuc ctr 63*.
For CCCc1cc(=O)[nH]c(SCC(=O)Nc2cc(S(=O)(=O)N3CCOCC3)ccc2Cl)n1 the results were Mdm2 MdmX PPI 9, 697 NFkB inh 11 and Jurkat NFkB inh -1.
COc1ccc(OC)c2sc(NC(=O)CCS(=O)(=O)c3ccccc3)nc12 was read as Mdm2 MdmX PPI 98*, VIM-2 inhibitor -2, 697 NFkB inh 0, IMP-1 inh -3, aSyn UTR inh -19, Jurkat NFkB inh 17, Mdm2-MdmX conf 77* and Full FLuc ctr 24.
CCCS(=O)(=O)c1cnc(C2COc3ccccc3O2)nc1N (configuration not stated) was read as Mdm2 MdmX PPI 82*, VIM-2 inhibitor -2, 697 NFkB inh -14, IMP-1 inh -1, aSyn UTR inh 68*, Jurkat NFkB inh 48, Mdm2-MdmX conf 85* and Full FLuc ctr 48*.
For CCC(C)N(C(=O)CSc1nc2ccc(OC)cc2[nH]1)C1CCS(=O)(=O)C1 (configuration not stated) the results were Mdm2 MdmX PPI 26, 697 NFkB inh 8, aSyn UTR inh 2 and Jurkat NFkB inh 1.
O=C(Nc1ccc(-c2nc3ccccc3[nH]2)cc1)c1ccc2c(c1)OCO2 was read as Mdm2 MdmX PPI 90*, VIM-2 inhibitor 0, 697 NFkB inh -81, IMP-1 inh 28*, aSyn UTR inh -102, Jurkat NFkB inh -46, Mdm2-MdmX conf 67* and Full FLuc ctr 29.
For O=C(NCCN1CCOCC1)c1ccncc1 the results were Mdm2 MdmX PPI 8, VIM-2 inhibitor -3, 697 NFkB inh 9, IMP-1 inh -2, aSyn UTR inh 11 and Jurkat NFkB inh -1.
For O=C(Nc1cc(Cl)ccc1Cl)c1cc(-c2ccco2)on1 the results were Mdm2 MdmX PPI 62*, VIM-2 inhibitor -4, 697 NFkB inh -8, IMP-1 inh -1, aSyn UTR inh -30, Jurkat NFkB inh -37 and Mdm2-MdmX conf 12.
`COC(=O)c1cc(Cl)c(NC(=O)/C=C/c2ccc(Cl)cc2)cc1OC` gave Mdm2 MdmX PPI 58*, VIM-2 inhibitor -2, 697 NFkB inh -25, IMP-1 inh -3, aSyn UTR inh 32, Jurkat NFkB inh -6 and Mdm2-MdmX conf -32.
CCNC(=S)Nc1cc(OC)c(NC(=O)c2ccco2)cc1OC was read as Mdm2 MdmX PPI -37, VIM-2 inhibitor 0, 697 NFkB inh -24, IMP-1 inh -6, aSyn UTR inh -6 and Jurkat NFkB inh -40.
O=C1CCCCC1Sc1nnc(-c2ccc3c(c2)OCO3)o1 (configuration not stated) was read as Mdm2 MdmX PPI 73*, VIM-2 inhibitor -4, 697 NFkB inh 9, IMP-1 inh -4, aSyn UTR inh 33, Jurkat NFkB inh -123, Mdm2-MdmX conf 69* and Full FLuc ctr 90*.
`COc1ccc(NC(=O)c2oc3ccccc3c2NC(=O)C2CC2)c(OC)c1` gave Mdm2 MdmX PPI 20, VIM-2 inhibitor -1, 697 NFkB inh 8, IMP-1 inh -1, aSyn UTR inh -4 and Jurkat NFkB inh 1.
Screening CC1=C(C(=O)Nc2ccccc2)C(c2ccco2)C(C#N)=C(SCC(=O)Nc2cccc(C)c2C)N1 (configuration not stated) returned Mdm2 MdmX PPI 69*, VIM-2 inhibitor 4, 697 NFkB inh 3, IMP-1 inh 1, aSyn UTR inh 16, Jurkat NFkB inh 36, Mdm2-MdmX conf 42* and Full FLuc ctr 79*.
